Reference: ChEMBL document CHEMBL1144389, “Optimization of purine based PDE1/PDE5 inhibitors to a potent and selective PDE5 inhibitor for the treatment of male ED” (Bioorg Med Chem Lett, 2005)

Assays:
[1] = target: T1, cGMP-specific 3',5'-cyclic phosphodiesterase (Homo sapiens, UniProt O76074); experiment: Percentage inhibition of human phosphodiesterase 5 at 100 nM
[2] = target: T1, cGMP-specific 3',5'-cyclic phosphodiesterase; experiment: Inhibition of human phosphodiesterase 5
[3] = target: Phosphodiesterases; PDE5 & PDE6 (Homo sapiens) (UniProt O76074+Q13956+P18545+P35913+O43924+P16499+P51160); experiment: Relative binding to Phosphodiesterase 6 and Phosphodiesterase 5, ratio of IC50; format: protein assay
[4] = target: Phosphodiesterase, PDE1/PDE5 (Homo sapiens) (UniProt O76074+P54750+Q01064+Q14123); experiment: Relative binding to Phosphodiesterase 1 and Phosphodiesterase 5, ratio of IC50; format: protein assay
Phosphodiesterase 1 = Phosphodiesterase 1 (Homo sapiens, UniProt P54750+Q01064+Q14123); experiment: Inhibition of human phosphodiesterase 1; format: protein assay
Phosphodiesterase 3 = Phosphodiesterase 3 (Homo sapiens, UniProt Q14432+Q13370); experiment: Inhibition of human phosphodiesterase 3; format: protein assay
[5] = target: High affinity cGMP-specific 3',5'-cyclic phosphodiesterase 9A (Homo sapiens, UniProt O76083); experiment: Inhibition of Phosphodiesterase 9
[6] = target: cGMP-dependent 3',5'-cyclic phosphodiesterase (Homo sapiens, UniProt O00408); experiment: Inhibition of human phosphodiesterase 2
Phosphodiesterase 7 = Phosphodiesterase 7 (Homo sapiens, UniProt Q13946+Q9NP56); experiment: Inhibition of human phosphodiesterase 7; format: protein assay
[7] = target: cAMP and cAMP-inhibited cGMP 3',5'-cyclic phosphodiesterase 10A (Homo sapiens, UniProt Q9Y233); experiment: Inhibitory concentration against human phosphodiesterase 10
[8] = Inhibitory concentration against human phosphodiesterase 8 activity
Outline: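 Scintillation proximity assay using a cAMP-PDE SPA kit, with 0.05 μM cAMP as substrate.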

[9] = target: Dual 3',5'-cyclic-AMP and -GMP phosphodiesterase 11A (Homo sapiens, UniProt Q9HCR9); experiment: Inhibition of human phosphodiesterase 11
Phosphodiesterase 4 = Phosphodiesterase 4 (Homo sapiens, UniProt P27815+Q08499+Q07343+Q08493); experiment: Inhibition of human phosphodiesterase 4; format: protein assay
Phosphodiesterase 6 = experiment: Inhibition of human phosphodiesterase 6; format: protein assay

cAMP and cAMP-inhibited cGMP 3',5'-cyclic phosphodiesterase 10A, sequence (Q9Y233 whole entry): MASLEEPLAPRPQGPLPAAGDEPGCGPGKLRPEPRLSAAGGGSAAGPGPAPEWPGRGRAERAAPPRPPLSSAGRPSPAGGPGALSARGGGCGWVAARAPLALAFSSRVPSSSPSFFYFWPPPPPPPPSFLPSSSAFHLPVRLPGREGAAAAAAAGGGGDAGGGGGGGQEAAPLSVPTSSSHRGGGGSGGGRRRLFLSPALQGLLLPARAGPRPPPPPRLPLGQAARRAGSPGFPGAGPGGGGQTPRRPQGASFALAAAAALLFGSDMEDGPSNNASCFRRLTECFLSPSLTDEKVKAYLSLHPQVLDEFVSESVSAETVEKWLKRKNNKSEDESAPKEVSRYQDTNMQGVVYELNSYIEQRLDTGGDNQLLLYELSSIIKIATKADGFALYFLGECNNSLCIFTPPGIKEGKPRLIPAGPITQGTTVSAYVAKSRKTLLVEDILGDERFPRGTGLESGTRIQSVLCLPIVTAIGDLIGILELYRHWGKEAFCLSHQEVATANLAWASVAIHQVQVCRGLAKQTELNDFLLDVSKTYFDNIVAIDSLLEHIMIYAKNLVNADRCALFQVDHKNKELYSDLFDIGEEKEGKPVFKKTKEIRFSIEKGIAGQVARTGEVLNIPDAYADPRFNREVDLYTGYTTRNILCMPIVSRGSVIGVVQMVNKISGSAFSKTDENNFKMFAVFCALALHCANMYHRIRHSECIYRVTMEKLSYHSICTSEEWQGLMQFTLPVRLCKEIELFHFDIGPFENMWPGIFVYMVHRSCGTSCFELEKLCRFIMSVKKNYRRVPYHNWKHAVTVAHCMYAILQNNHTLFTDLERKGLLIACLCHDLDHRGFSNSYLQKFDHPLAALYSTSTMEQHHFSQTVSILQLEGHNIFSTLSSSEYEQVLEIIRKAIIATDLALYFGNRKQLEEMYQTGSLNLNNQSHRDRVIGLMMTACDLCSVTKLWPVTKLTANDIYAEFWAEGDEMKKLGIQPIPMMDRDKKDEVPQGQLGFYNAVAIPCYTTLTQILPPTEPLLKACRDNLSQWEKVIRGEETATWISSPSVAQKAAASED
cGMP-dependent 3',5'-cyclic phosphodiesterase, sequence (O00408 whole entry): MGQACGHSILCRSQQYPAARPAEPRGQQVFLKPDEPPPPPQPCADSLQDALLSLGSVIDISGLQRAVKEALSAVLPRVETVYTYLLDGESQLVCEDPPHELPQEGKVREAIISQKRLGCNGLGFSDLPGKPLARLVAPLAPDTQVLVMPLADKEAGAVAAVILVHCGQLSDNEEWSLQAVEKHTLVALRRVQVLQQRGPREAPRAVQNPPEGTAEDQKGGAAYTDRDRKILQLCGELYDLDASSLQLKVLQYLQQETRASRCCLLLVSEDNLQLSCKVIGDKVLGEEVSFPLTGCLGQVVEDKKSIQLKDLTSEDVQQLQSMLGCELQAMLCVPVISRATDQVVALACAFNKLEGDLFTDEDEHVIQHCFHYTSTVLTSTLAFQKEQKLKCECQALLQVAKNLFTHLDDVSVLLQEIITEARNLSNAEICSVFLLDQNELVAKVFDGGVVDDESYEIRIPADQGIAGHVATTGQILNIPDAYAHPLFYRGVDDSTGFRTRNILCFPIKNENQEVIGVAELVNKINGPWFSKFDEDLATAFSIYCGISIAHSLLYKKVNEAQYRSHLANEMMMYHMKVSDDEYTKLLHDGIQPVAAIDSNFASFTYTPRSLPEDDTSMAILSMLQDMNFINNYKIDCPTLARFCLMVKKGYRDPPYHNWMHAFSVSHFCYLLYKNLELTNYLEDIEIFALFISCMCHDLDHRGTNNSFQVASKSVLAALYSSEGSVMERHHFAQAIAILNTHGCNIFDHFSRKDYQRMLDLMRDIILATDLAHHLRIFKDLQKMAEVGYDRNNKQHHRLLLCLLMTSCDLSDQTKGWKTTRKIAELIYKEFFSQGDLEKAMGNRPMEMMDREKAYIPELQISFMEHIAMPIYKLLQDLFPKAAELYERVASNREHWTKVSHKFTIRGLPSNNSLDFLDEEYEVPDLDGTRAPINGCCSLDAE
Dual 3',5'-cyclic-AMP and -GMP phosphodiesterase 11A, sequence (Q9HCR9 whole entry): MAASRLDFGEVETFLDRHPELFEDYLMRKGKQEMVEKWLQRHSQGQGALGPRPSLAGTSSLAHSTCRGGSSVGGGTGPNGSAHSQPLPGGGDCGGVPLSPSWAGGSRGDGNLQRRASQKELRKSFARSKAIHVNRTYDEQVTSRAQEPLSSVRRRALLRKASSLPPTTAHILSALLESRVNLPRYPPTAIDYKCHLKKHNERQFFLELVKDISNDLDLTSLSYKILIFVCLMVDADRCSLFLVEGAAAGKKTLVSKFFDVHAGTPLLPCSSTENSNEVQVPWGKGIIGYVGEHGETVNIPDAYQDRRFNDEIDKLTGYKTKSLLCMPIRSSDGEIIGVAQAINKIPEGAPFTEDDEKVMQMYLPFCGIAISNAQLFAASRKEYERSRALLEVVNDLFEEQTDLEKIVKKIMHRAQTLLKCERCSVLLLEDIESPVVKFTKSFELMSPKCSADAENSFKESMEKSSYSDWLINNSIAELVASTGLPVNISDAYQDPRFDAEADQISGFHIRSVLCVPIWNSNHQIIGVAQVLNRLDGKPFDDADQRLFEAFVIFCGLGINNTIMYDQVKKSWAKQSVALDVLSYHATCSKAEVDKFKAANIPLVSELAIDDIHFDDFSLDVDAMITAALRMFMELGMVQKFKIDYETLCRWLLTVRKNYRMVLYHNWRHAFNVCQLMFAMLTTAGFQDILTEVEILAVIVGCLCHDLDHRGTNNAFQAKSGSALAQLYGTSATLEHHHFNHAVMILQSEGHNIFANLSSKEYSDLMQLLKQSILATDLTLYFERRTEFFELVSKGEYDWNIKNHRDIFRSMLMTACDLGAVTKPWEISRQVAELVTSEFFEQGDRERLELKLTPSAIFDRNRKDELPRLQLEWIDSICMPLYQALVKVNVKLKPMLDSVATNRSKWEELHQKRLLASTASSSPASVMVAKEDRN
High affinity cGMP-specific 3',5'-cyclic phosphodiesterase 9A, sequence (O76083 whole entry): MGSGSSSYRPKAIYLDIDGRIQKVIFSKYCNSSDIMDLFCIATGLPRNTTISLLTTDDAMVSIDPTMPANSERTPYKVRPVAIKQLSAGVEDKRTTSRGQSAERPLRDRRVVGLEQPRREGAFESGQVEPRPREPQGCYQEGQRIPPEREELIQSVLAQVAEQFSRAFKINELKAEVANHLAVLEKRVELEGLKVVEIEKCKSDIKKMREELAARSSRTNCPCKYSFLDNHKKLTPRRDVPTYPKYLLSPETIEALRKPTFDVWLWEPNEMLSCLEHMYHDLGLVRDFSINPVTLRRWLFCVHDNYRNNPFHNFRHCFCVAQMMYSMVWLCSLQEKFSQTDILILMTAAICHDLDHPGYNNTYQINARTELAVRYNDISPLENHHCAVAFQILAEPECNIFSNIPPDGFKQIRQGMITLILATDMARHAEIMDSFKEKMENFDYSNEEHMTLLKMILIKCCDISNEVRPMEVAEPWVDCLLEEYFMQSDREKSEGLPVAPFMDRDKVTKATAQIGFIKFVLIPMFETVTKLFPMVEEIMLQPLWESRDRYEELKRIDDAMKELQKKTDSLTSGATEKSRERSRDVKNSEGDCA

| SMILES | IC50 [2] [nM] | Ratio [3] | other results |
| --- | --- | --- | --- |
| O=C1c2nc(Cc3ccccc3)[nH]c2N2C[C@@H](Cc3ccccc3)N=C2N1C1CC1 | – | – | inhibition [1]: 21% |
| CCN1C(=O)c2c(nc(C#Cc3ccccc3)n2Cc2ccc(O)cc2)N2C[C@@H](Cc3ccccc3)N=C12 | 5.3 | 19.8 | – |
| CCN1C(=O)c2c(nc(Cc3ccccc3)n2Cc2ccccc2)N2C[C@@H](Cc3ccccc3)N=C12 | – | – | inhibition [1]: 23% |
| C=CCN1C(=O)c2nc(Cc3ccccc3)n(Cc3ccccc3)c2N2C[C@@H](Cc3ccccc3)N=C12 | – | – | inhibition [1]: 17% |
| CC[C@@H]1CN2C(=N1)N(CC)C(=O)c1nc(Cc3ccccc3)n(Cc3ccccc3)c12 | – | – | inhibition [1]: 4% |
| O=C1c2nc(Cc3ccccc3)n(Cc3ccccc3)c2N2C[C@@H](Cc3ccccc3)N=C2N1C1CC1 | – | – | inhibition [1]: 12% |
| CCN1C(=O)c2c(nc(Br)n2Cc2ccc(OC)cc2)N2C[C@@H](Cc3ccccc3)N=C12 | – | 4.8 | – |
| CCN1C(=O)c2nc(Cc3ccccc3)n(Cc3ccccc3)c2N2C[C@@H](c3ccccc3)N=C12 | 40 | 1.3 | – |
| CN1C(=O)c2nc(Cc3ccccc3)n(Cc3ccccc3)c2N2C[C@@H](Cc3ccccc3)N=C12 | – | – | inhibition [1]: 6% |
| CN1C(=O)c2[nH]c(Cc3ccccc3)nc2N2C1=N[C@@H]1CCC[C@@H]12 | – | – | Ratio [4]: 1.3 |
| CCN1C(=O)c2nc(CCc3ccccc3)n(Cc3ccccc3)c2N2C[C@@H](Cc3ccccc3)N=C12 | 74 | 7.4 | – |
| CCN1C(=O)c2nc(C#Cc3ccccc3)n(Cc3ccc(OC)cc3)c2N2C[C@@H](Cc3ccccc3)N=C12 | 20 | 4.5 | – |
| CCN1C(=O)c2nc(C#Cc3ccccc3)n(Cc3ccc(O)cc3)c2N2C[C@@H](Cc3ccccc3)N=C12 | 6.5 | 23 | Ratio [4]: > 1540 |
| CN1CC(=O)N2[C@H](c3ccc4c(c3)OCO4)c3[nH]c4ccccc4c3C[C@@H]2C1=O | – | – | IC50 (Phosphodiesterase 1): > 10 µM; IC50 (Phosphodiesterase 3): > 10 µM; IC50 [5]: > 10 µM; IC50 [6]: > 10 µM; IC50 (Phosphodiesterase 7): > 10 µM; IC50 [7]: > 10000 nM; IC50 [8]: > 10 µM |
| O=C1c2[nH]c(Cc3ccccc3)nc2N2C[C@@H](Cc3ccccc3)N=C2N1CC(F)(F)F | – | – | inhibition [1]: 34% |
| CCN1C(=O)c2[nH]c(Cc3ccccc3)nc2N2C1=N[C@@H]1CCC[C@@H]12 | 19 | – | Ratio [4]: 342 |
| CCCN1C(=O)c2[nH]c(Cc3ccccc3)nc2N2C[C@@H](Cc3ccccc3)N=C12 | – | – | inhibition [1]: 25% |
| O=C1c2nc(Cc3ccccc3)n(Cc3ccccc3)c2N2C[C@@H](Cc3ccccc3)N=C2N1CC(F)(F)F | – | – | inhibition [1]: 7% |
| CCN1C(=O)c2c(nc(I)n2Cc2ccccc2)N2C[C@@H](Cc3ccccc3)N=C12 | – | – | inhibition [1]: 32% |
| CCN1C(=O)c2c(nc(C#Cc3ccccc3)n2Cc2ccc(OC)cc2)N2C[C@@H](Cc3ccccc3)N=C12 | 14 | 1.7 | – |
| CCN1C(=O)c2nc(Br)n(Cc3ccc(O)cc3)c2N2C[C@@H](Cc3ccccc3)N=C12 | 7.8 | 51.3 | Ratio [4]: > 1590 |
| CCN1C(=O)c2nc(Br)n(Cc3ccc(OC)cc3)c2N2C[C@@H](Cc3ccccc3)N=C12 | 48 | 7.8 | – |
| CC(C)N1C(=O)c2nc(Cc3ccccc3)n(Cc3ccccc3)c2N2C[C@@H](Cc3ccccc3)N=C21 | – | – | inhibition [1]: 13% |
| CCCc1nc(C)c2c(=O)nc(-c3cc(S(=O)(=O)N4CCN(CC)CC4)ccc3OCC)[nH]n12 | – | – | IC50 [9]: 130 nM; IC50 [6]: > 10 µM; IC50 [7]: 790 nM; IC50 [8]: > 10 µM |
| CON1C(=O)c2nc(Cc3ccccc3)n(Cc3ccccc3)c2N2C[C@@H](Cc3ccccc3)N=C12 | – | – | inhibition [1]: 17% |
| CCCc1nn(C)c2c(=O)[nH]c(-c3cc(S(=O)(=O)N4CCN(C)CC4)ccc3OCC)nc12 | – | – | IC50 [8]: > 10 µM |
| Oc1nc2n(c3nc(Cc4ccccc4)nc1-3)C[C@@H](Cc1ccccc1)N2 | – | – | inhibition [1]: 22% |

More lines, main results first:

| IC50 [2] [nM] | Ratio [3] | SMILES | other results |
| --- | --- | --- | --- |
| 15 | 40 | CCN1C(=O)c2c(nc(C)n2Cc2ccc(O)cc2)N2C[C@@H](Cc3ccccc3)N=C12 | – |
| 3.3 | 93.9 | CCN1C(=O)c2c(nc(I)n2Cc2ccc(O)cc2)N2C[C@@H](Cc3ccccc3)N=C12 | – |
| 145 | 4.5 | CCN1C(=O)c2nc(Br)n(Cc3ccccc3)c2N2C[C@@H](Cc3ccccc3)N=C12 | – |
| 60 | 0.7 | CCC[C@@H]1CN2C(=N1)N(CC)C(=O)c1[nH]c(Cc3ccccc3)nc12 | Ratio [4]: > 167 |
| 100 | 2.3 | CN1C(=O)c2[nH]c(Cc3ccccc3)nc2N2C[C@@H](Cc3ccccc3)N=C12 | Ratio [4]: 11 |
| 29 | 7.4 | CCN1C(=O)c2c(nc(Cc3ccccc3)n2Cc2ccc(O)cc2)N2C[C@@H](Cc3ccccc3)N=C12 | – |
| 28 | 7.9 | CCN1C(=O)c2nc(Cc3ccccc3)n(Cc3ccc(O)cc3)c2N2C[C@@H](Cc3ccccc3)N=C12 | – |
| 28 | 1 | CCN1C(=O)c2[nH]c(Cc3ccccc3)nc2N2C[C@@H](C(C)C)N=C12 | Ratio [4]: 59 |
| 33 | 2.4 | CC[C@@H]1CN2C(=N1)N(CC)C(=O)c1[nH]c(Cc3ccccc3)nc12 | Ratio [4]: > 303 |
| – | 1.8 | CCN1C(=O)c2[nH]c(Cc3ccccc3)nc2N2C[C@@H](Cc3ccccc3)N=C12 | Ratio [4]: > 2220 |
| 35 | 4.9 | CCC[C@@H]1CN2C(=N1)N(CC)C(=O)c1nc(Cc3ccccc3)n(Cc3ccccc3)c12 | Ratio [4]: > 286 |
| 22 | 4 | CC(C)N1C(=O)c2[nH]c(Cc3ccccc3)nc2N2C[C@@H](Cc3ccccc3)N=C21 | – |
| 38 | 7.5 | CCN1C(=O)c2nc(Cc3ccccc3)n(Cc3ccc(OC)cc3)c2N2C[C@@H](Cc3ccccc3)N=C12 | – |
| 200 | 5 | CCN1C(=O)c2ncn(Cc3ccccc3)c2N2C[C@@H](Cc3ccccc3)N=C12 | – |
| 2.3 | 93.5 | CCN1C(=O)c2c(nc(Cl)n2Cc2ccc(O)cc2)N2C[C@@H](Cc3ccccc3)N=C12 | Ratio [4]: > 4350 |
| 2.5 | 72 | CCN1C(=O)c2c(nc(Br)n2Cc2ccc(O)cc2)N2C[C@@H](Cc3ccccc3)N=C12 | IC50 (Phosphodiesterase 1): > 10 µM; Ratio [4]: > 4000; IC50 (Phosphodiesterase 3): > 10 µM; IC50 [5]: > 10 µM; IC50 [9]: 540 nM; IC50 [6]: > 10 µM; IC50 (Phosphodiesterase 7): > 10 µM; IC50 (Phosphodiesterase 4): 1.4 µM; IC50 (Phosphodiesterase 6): 0.18 µM; IC50 [7]: 2200 nM; IC50 [8]: > 10 µM |
| 40 | 3.6 | CCN1C(=O)c2c(nc(C#Cc3ccccc3)n2Cc2ccccc2)N2C[C@@H](Cc3ccccc3)N=C12 | – |
| – | 5.3 | CCN1C(=O)c2nc(Cc3ccccc3)n(Cc3ccccc3)c2N2C[C@@H](Cc3ccccc3)N=C12 | Ratio [4]: > 313 |
| 130 | 1.8 | CCN1C(=O)c2c(nc(Cc3ccccc3)n2Cc2ccc(OC)cc2)N2C[C@@H](Cc3ccccc3)N=C12 | – |
| 60 | 7.3 | CCN1C(=O)c2nc(Cl)n(Cc3ccccc3)c2N2C[C@@H](Cc3ccccc3)N=C12 | – |
| – | 15 | CCN1C(=O)c2nc(C#Cc3ccccc3)n(Cc3ccccc3)c2N2C[C@@H](Cc3ccccc3)N=C12 | Ratio [4]: > 303 |
